# Reference: ChEMBL document CHEMBL1255370, “Activity of pradofloxacin against Porphyromonas and Prevotella spp. Implicated in periodontal disease in dogs: susceptibility test data from a European multicenter study” (2008)
# Experiments:
# [1] = test system: Porphyromonas; assay: Antimicrobial activity against Porphyromonas isolated from canine periodontal pockets after 48 hrs by agar dilution method; format: functional
# Outline: (§1)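 Isolates came from canine periodontal pockets (2004–2006, six countries; dogs without antimicrobials for ≥4 weeks), cultured anaerobically at 35 ± 1°C and identified by Biolog. MICs were found by CLSI M11-A6 agar dilution on brucella blood agar with hemin and vitamin K, using a multipoint inoculator under strict anaerobiosis for up to 48 h. QC strains were B. fragilis ATCC 25285 and E. lentum ATCC 43055.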
# [2] = test system: Porphyromonas circumdentaria; assay: Antimicrobial activity against Porphyromonas circumdentaria isolated from canine periodontal pockets after 48 hrs by agar dilution method; format: functional; outline: as §1
# [3] = test system: Prevotella corporis; assay: Antimicrobial activity against Prevotella corporis isolated from canine periodontal pockets after 48 hrs by agar dilution method; format: functional; outline: as §1
# [4] = test system: Prevotella nigrescens; assay: Antimicrobial activity against Prevotella nigrescens isolated from canine periodontal pockets after 48 hrs by agar dilution method; format: functional; outline: as §1
# [5] = test system: Hoylesella oralis; assay: Antimicrobial activity against Prevotella oralis isolated from canine periodontal pockets after 48 hrs by agar dilution method; format: functional; outline: as §1
# [6] = test system: Prevotella disiens; assay: Antimicrobial activity against Prevotella disiens isolated from canine periodontal pockets after 48 hrs by agar dilution method; format: functional; outline: as §1
# [7] = test system: Prevotella denticola; assay: Antimicrobial activity against Prevotella denticola isolated from canine periodontal pockets after 48 hrs by agar dilution method; format: functional; outline: as §1
# [8] = test system: Porphyromonas gingivalis; assay: Antimicrobial activity against Porphyromonas gingivalis isolated from canine periodontal pockets after 48 hrs by agar dilution method
# [9] = test system: Porphyromonas macacae; assay: Antimicrobial activity against Porphyromonas salivosa isolated from canine periodontal pockets after 48 hrs by agar dilution method; format: functional; outline: as §1
# [10] = test system: Prevotella buccae; assay: Antimicrobial activity against Prevotella buccae isolated from canine periodontal pockets after 48 hrs by agar dilution method; format: functional; details: Segatella buccae; outline: as §1
# [11] = test system: Bacteroides heparinolyticus; assay: Antimicrobial activity against Bacteroides heparinolyticus isolated from canine periodontal pockets after 48 hrs by agar dilution method; format: functional; details: Prevotella heparinolytica; outline: as §1
# [12] = test system: Bacteroides zoogleoformans; assay: Antimicrobial activity against Bacteroides zoogleoformans isolated from canine periodontal pockets after 48 hrs by agar dilution method; format: functional; outline: as §1
# [13] = test system: Prevotella intermedia; assay: Antimicrobial activity against Prevotella intermedia isolated from canine periodontal pockets after 48 hrs by agar dilution method; format: functional; outline: as §1
# [14] = test system: Hoylesella loescheii; assay: Antimicrobial activity against Prevotella loescheii isolated from canine periodontal pockets after 48 hrs by agar dilution method; format: functional; outline: as §1
# [15] = test system: Prevotella oris; assay: Antimicrobial activity against Prevotella oris isolated from canine periodontal pockets after 48 hrs by agar dilution method; format: functional; details: Segatella oris; outline: as §1
# [16] = test system: Porphyromonas levii; assay: Antimicrobial activity against Porphyromonas levii isolated from canine periodontal pockets after 48 hrs by agar dilution method; format: functional; outline: as §1
# [17] = test system: Porphyromonas macacae; assay: Antimicrobial activity against Porphyromonas macacae isolated from canine periodontal pockets after 48 hrs by agar dilution method; format: functional; outline: as §1
# [18] = test system: Porphyromonas asaccharolytica; assay: Antimicrobial activity against Porphyromonas asaccharolyticus isolated from canine periodontal pockets after 48 hrs by agar dilution method; format: functional; outline: as §1
# [19] = test system: Prevotella oulorum; assay: Antimicrobial activity against Prevotella oulorum isolated from canine periodontal pockets after 48 hrs by agar dilution method; format: functional; details: Segatella oulorum; outline: as §1
# [20] = test system: Prevotella sp.; assay: Antimicrobial activity against Prevotella sp. isolated from canine periodontal pockets after 48 hrs by agar dilution method; format: functional; outline: as §1
Structure (SMILES),MIC50 [2] [µg/mL],MIC90 [2] [µg/mL],MIC50 [3] [µg/mL],MIC90 [3] [µg/mL],MIC50 [4] [µg/mL],MIC90 [4] [µg/mL],MIC50 [5] [µg/mL],MIC50 [6] [µg/mL],MIC50 [7] [µg/mL],MIC50 [8] [µg/mL],MIC90 [8] [µg/mL],MIC50 [9] [µg/mL],MIC90 [9] [µg/mL],MIC [10] [µg/mL],MIC50 [11] [µg/mL],MIC90 [11] [µg/mL],MIC [12] [µg/mL],MIC50 [13] [µg/mL],MIC [14] [µg/mL],MIC50 [15] [µg/mL],further results
NC1CCN(c2c(F)cc3c(=O)c(C(=O)O)cn(C4CC4)c3c2Cl)C1 (configuration not stated) [CLINAFLOXACIN],–,–,–,–,–,–,–,–,–,–,–,–,–,–,–,–,–,–,–,–,MIC90 [1]: 0.125 µg/mL
Cc1ncc([N+](=O)[O-])n1CCO [METRONIDAZOLE],0.125,0.25,0.062,0.25,0.125,0.5,0.25,0.062,0.125,0.062,0.25,0.25,0.5,0.5,0.25,0.5,0.125,≤ 0.016,0.062,0.5,MIC [13]: ≤ 0.016 µg/mL; MIC50 [16]: 0.062 µg/mL; MIC90 [16]: 0.125 µg/mL; MIC50 [17]: 0.125 µg/mL; MIC90 [17]: 0.25 µg/mL; MIC50 [18]: 0.031 µg/mL; MIC90 [18]: 0.125 µg/mL; MIC [19]: 0.25 µg/mL; MIC50 [20]: 0.25 µg/mL; MIC90 [20]: 0.5 µg/mL
N#Cc1c(N2C[C@@H]3CCCN[C@@H]3C2)c(F)cc2c(=O)c(C(=O)O)cn(C3CC3)c12 [PRADOFLOXACIN],0.062,0.25,0.062,0.125,0.062,0.25,0.062,0.062,0.062,0.031,0.125,0.125,0.125,0.25,0.062,0.25,0.125,0.031,0.062,0.062,MIC [5]: 0.062 µg/mL; MIC [7]: 0.062 µg/mL; MIC50 [16]: 0.062 µg/mL; MIC90 [16]: 0.125 µg/mL; MIC50 [17]: 0.062 µg/mL; MIC90 [17]: 0.125 µg/mL; MIC50 [18]: 0.062 µg/mL; MIC90 [18]: 0.062 µg/mL; MIC [19]: 0.031 µg/mL; MIC50 [20]: 0.062 µg/mL; MIC90 [20]: 0.25 µg/mL
